Reference: ChEMBL document CHEMBL3421585, “Structure-Based Design of Potent and Selective Inhibitors of the Metabolic Kinase PFKFB3” (J Med Chem, 2015)
In brackets after ≈: the same amount, converted by molar mass.

Key:
[1] = molecular target: 6-phosphofructo-2-kinase/fructose-2,6-bisphosphatase 2 (Homo sapiens, UniProt O60825); assay: Inhibition of recombinant human PFKFB2 using fructose 6 phosphate as substrate assessed as ADP generation after 1 hr by ADP Glo assay
[2] = molecular target: T1, 6-phosphofructo-2-kinase/fructose-2,6-bisphosphatase 3 (Homo sapiens, UniProt Q16875); assay: Inhibition of PFKFB3 in human A549 cells assessed as reduction of fructose-1,6-bisphosphate formation after 4 hrs by MS/MS analysis; format: cell-based
Outline: (§1)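 A549 cells; fructose-1,6-bisphosphate or lactate production measured.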

[3] = system: A549; assay: Cytotoxicity against human A549 cells assessed as cell viability after 4 hrs; format: cell-based; conditions: a549, 4 h
[4] = Lipophilicity, log D of the compound at pH 7.4; conditions: buffer
[5] = molecular target: 6-phosphofructo-2-kinase/fructose-2,6-bisphosphatase 1 (Homo sapiens, UniProt P16118); assay: Inhibition of recombinant human PFKFB1 using fructose 6 phosphate as substrate assessed as ADP generation after 1 hr by ADP Glo assay
[6] = molecular target: T1, 6-phosphofructo-2-kinase/fructose-2,6-bisphosphatase 3; assay: Inhibition of PFKFB3 in human A549 cells assessed as decrease in lactate secretion after 4 hrs; format: cell-based; outline: as §1
[7] = molecular target: T1, 6-phosphofructo-2-kinase/fructose-2,6-bisphosphatase 3; assay: Inhibition of recombinant human PFKFB3 using fructose 6 phosphate as substrate assessed as ADP generation after 1 hr by ADP Glo assay
[8] = organism: Homo sapiens; assay: Selectivity ratio of IC50 for recombinant human PFKFB2 to IC50 for recombinant human PFKFB3
Outline: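 Ratio of the PFKFB2 enzyme IC50 to the PFKFB3 enzyme IC50. Each IC50 is the mean of at least two independent measurements, reported in micromolar, with SEM ±0.2 log units.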

[9] = Half life in Wistar rat at 2.5 uM/kg, iv; format: ADME, organism-based; conditions: in vivo
Outline: (§2)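 Male Wistar Han rats, 10-12 weeks old (n=2), given 3.1 µMol/kg po and 2.5 µMol/kg iv in 5% DMSO / 95% Captisol (30% in water).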

[10] = Half life in human hepatocytes; format: ADME, cell-based, Hepatocyte
[11] = Half life in CD1 mouse at 2.5 uM/kg, iv; format: ADME, organism-based; conditions: in vivo
Outline: (§3)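 CD1 mice dosed po and iv at 2.5 µMol/kg.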

[12] = AUC in nude mouse at 124 umol/kg; format: ADME, organism-based; conditions: plasma
[13] = Half life in rat hepatocytes; format: ADME, cell-based, Hepatocyte
[14] = Aqueous solubility of the compound at pH 7.4; format: physicochemical; conditions: buffer
[15] = Half life in mouse hepatocytes; format: ADME, cell-based, Hepatocyte
[16] = Cmax in nude mouse at 124 umol/kg; format: ADME, organism-based; parameters: dose 124 umol/kg; conditions: in vivo
[17] = Fraction unbound in rat plasma; format: ADME, cell-free
[18] = Oral bioavailability in CD1 mouse at 2.5 uM/kg; format: ADME, organism-based; conditions: in vivo; outline: as §3
[19] = Volume of distribution at steady state in CD1 mouse at 2.5 uM/kg, po and iv; format: ADME, organism-based; conditions: in vivo, read-out: Vdss; outline: as §3
[20] = Efflux ratio of apparent intrinsic permeability in human Caco2 cells; format: ADME, cell-based; conditions: Caco-2
[21] = Volume of distribution at steady state in Wistar rat at 3.1 uM/kg, po and 2.5 uM/kg, iv; format: ADME, organism-based; conditions: in vivo, read-out: Vdss; outline: as §2
[22] = Clearance in CD1 mouse at 2.5 uM/kg, po and iv; format: ADME, organism-based; conditions: in vivo; outline: as §3
[23] = Fraction unbound in human plasma; format: ADME, cell-free
[24] = Clearance in Wistar rat at 3.1 uM/kg, po and […] uM/kg, iv; format: ADME, organism-based; conditions: in vivo
[25] = Fraction unbound in mouse plasma; format: ADME, cell-free
[26] = Apparent intrinsic permeability in human Caco2 cells at pH 6.5; format: ADME, cell-based; conditions: Caco-2, pH 6.5

Sequence of 6-phosphofructo-2-kinase/fructose-2,6-bisphosphatase 1 (P16118 whole entry): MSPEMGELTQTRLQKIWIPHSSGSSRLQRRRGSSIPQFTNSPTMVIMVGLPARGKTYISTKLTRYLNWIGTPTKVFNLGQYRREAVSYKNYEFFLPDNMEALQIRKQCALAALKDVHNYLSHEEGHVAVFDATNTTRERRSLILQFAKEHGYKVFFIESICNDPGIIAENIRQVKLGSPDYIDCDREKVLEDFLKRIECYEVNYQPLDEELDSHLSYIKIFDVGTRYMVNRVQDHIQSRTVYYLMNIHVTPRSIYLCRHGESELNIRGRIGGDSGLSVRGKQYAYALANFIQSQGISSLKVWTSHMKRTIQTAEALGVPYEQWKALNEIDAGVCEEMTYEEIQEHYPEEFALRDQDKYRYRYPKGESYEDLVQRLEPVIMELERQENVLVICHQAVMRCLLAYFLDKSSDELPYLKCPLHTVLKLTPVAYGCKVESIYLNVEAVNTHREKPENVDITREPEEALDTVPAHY
T1 sequence (Q16875 whole entry): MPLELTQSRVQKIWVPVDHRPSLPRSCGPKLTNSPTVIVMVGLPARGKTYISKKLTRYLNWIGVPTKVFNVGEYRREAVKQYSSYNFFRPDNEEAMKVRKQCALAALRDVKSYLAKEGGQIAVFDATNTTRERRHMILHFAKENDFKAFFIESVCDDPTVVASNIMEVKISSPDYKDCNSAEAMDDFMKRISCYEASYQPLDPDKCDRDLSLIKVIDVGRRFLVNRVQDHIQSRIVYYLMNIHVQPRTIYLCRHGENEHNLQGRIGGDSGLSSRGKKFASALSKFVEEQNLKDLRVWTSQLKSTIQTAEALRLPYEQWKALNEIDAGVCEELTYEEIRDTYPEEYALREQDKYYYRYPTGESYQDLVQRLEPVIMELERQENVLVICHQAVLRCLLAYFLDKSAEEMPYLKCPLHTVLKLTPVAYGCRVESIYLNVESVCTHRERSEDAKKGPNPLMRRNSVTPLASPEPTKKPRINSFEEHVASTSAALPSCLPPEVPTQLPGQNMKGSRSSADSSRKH
Sequence of 6-phosphofructo-2-kinase/fructose-2,6-bisphosphatase 2 (O60825 whole entry): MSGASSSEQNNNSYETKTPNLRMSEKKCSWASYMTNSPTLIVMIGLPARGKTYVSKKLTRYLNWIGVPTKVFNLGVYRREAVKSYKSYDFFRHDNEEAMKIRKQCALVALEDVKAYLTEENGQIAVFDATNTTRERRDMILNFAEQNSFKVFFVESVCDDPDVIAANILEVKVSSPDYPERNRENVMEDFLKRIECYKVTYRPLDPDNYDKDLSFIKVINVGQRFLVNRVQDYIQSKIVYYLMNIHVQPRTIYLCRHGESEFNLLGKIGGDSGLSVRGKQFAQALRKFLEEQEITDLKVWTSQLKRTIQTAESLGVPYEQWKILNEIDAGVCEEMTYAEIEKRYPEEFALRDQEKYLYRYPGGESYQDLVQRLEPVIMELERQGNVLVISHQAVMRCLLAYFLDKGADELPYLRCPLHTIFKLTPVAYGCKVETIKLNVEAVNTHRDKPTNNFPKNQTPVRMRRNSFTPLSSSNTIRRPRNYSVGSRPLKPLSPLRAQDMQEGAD

| Compound | IC50 [1] [nM] | IC50 [2] [nM] | Activity [3] | logD [4] | IC50 [5] [nM] | IC50 [6] [nM] | IC50 [7] [nM] | also measured |
| --- | --- | --- | --- | --- | --- | --- | --- | --- |
| N#Cc1c(N)n(Cc2ccccc2)c2ccc(Oc3ccc(NC(=O)CN)cc3)cc12 | 1480 | > 30000 | Toxic | 2.9 | 2660 | 12600 | 104 | – |
| CCn1cc(C#N)c2cc(Oc3ccc(NC(=O)[C@@H]4CCCN4)cc3)ccc21 | 1820 | 3050 | Non-toxic | 2.9 | 22100 | 12000 | 112 | – |
| CCn1c(N)c(C#N)c2cc(Oc3ccc(NC(=O)CN)cc3)ccc21 | 9180 | > 30000 | – | 2 | 25000 | > 30000 | 514 | – |
| CC(C)Cn1cc(C#N)c2cc(N(C)c3ccc(NC(=O)[C@@H]4CCCN4)cc3)ccc21 | 141 | > 30000 | Toxic | 3.8 | 5000 | 13700 | 75 | – |
| CC(C)Cn1c(N)c(C#N)c2cc(Oc3ccc(NC(=O)CN)cc3)ccc21 | 2520 | > 30000 | Toxic | 3.2 | 3180 | 16400 | 177 | – |
| N#Cc1cn(CC2CCOCC2)c2ccc(Oc3ccc(NC(=O)[C@@H]4CCCN4)cc3)cc12 | 429 | 633 | – | 2.8 | 3470 | > 30000 | 48 | – |
| CC(C)Cn1nc(C#N)c2cc(Oc3ccc(NC(=O)[C@@H]4CCCN4)cc3)ccc21 | 15 | 297 | Toxic | 3.6 | 294 | 15400 | 4 | Ratio IC50 [8]: 4 |
| Cn1cc(-c2c[nH]c3ccc(Oc4ccc(NC(=O)[C@@H]5CCCN5)cc4)cc23)cn1 | 3570 | > 30000 | – | 2.3 | 27400 | > 30000 | 114 | – |
| CC(C)Cn1cc(C#N)c2cc(S(=O)(=O)c3ccc(NC(=O)[C@@H]4CCCN4)cc3)ccc21 | > 100000 | > 30000 | – | 2.9 | 321 | 24700 | 37700 | – |
| N#Cc1cn(Cc2ccccc2)c2ccc(Oc3ccc(NC(=O)[C@@H]4CCCN4)cc3)cc12 | 188 | – | Toxic | 3.9 | 1830 | 6950 | 20 | – |
| N#Cc1c(N)[nH]c2ccc(Oc3ccc(NC(=O)[C@@H](N)CO)cc3)cc12 | 26900 | > 30000 | – | 1.9 | 51100 | > 30000 | 575 | – |
| CC(C)Cn1cc(C#N)c2cc(Oc3ccc(NC(=O)[C@@H]4CCCN4)cc3)ccc21 | 384 | 343 | Toxic | 3.5 | 2060 | 5770 | 23 | half-life at […] [9]: 204 min; half-life [10]: 28 min; half-life at […] [11]: 84 min; AUC [12]: 259 µM·h; Ratio IC50 [8]: 17; half-life [13]: 21 min; solubility [14]: 48 µM (≈ 19.3 µg/mL); half-life [15]: 21 min; Cmax [16]: 35 µM; fraction unbound [17]: < 0.0003; bioavailability at […] [18]: 42%; Vd at […] [19]: 3.3 L/kg; efflux ratio [20]: 4.6; Vd [21]: 0.4 L/kg; clearance at […] [22]: 38 mL/min/kg; fraction unbound [23]: 0.0033; clearance [24]: 2 mL/min/kg; fraction unbound [25]: 0.0164; Papp [26]: 13.4 ×10⁻⁶ cm/s |
| CN(C)CCn1cc(C#N)c2cc(Oc3ccc(NC(=O)[C@@H]4CCCN4)cc3)ccc21 | > 100000 | 7480 | – | 2.1 | 53800 | > 30000 | 256 | – |
| Cc1noc(C)c1Cn1cc(C#N)c2cc(Oc3ccc(NC(=O)[C@@H]4CCCN4)cc3)ccc21 | 159 | 281 | – | 2.8 | 1130 | > 30000 | 11 | – |
| CC(C)Cn1cc(C#N)c2cc(Cc3ccc(NC(=O)[C@@H]4CCCN4)cc3)ccc21 | 1450 | > 30000 | – | 3.9 | 5920 | > 30000 | 199 | – |
| N#Cc1cn(-c2ccccc2)c2ccc(Oc3ccc(NC(=O)[C@@H]4CCCN4)cc3)cc12 | 374 | – | Toxic | > 4.3 | 1930 | 8710 | 27 | – |
| CC(C)Cn1cc(C#N)c2cc(Sc3ccc(NC(=O)[C@@H]4CCCN4)cc3)ccc21 | 190 | – | Toxic | > 4.3 | 1660 | 14000 | 111 | – |
| Cn1cc(-c2cn(C)c3ccc(Oc4ccc(NC(=O)[C@@H]5CCCN5)cc4)cc23)cn1 | 818 | 979 | Non-toxic | 1.9 | 2350 | 9710 | 21 | – |
| CN1Cc2cc(-n3cc(C#N)c4cc(Oc5ccc(NC(=O)[C@@H]6CCCN6)cc5)ccc43)ccc2C1=O | 108 | 140 | Non-toxic | 3 | 701 | 2180 | 8 | – |
| CN(C)C(=O)Cn1c(N)c(C#N)c2cc(Oc3ccc(NC(=O)CN)cc3)ccc21 | 6840 | > 30000 | – | 0.5 | 2530 | > 30000 | 343 | – |
